# Assay outcomes: PubChem, The Scripps Research Institute Molecular Screening Center
# OXTR potentiate: human OXTR potentiation; AID 2445; actives 0.061% (n = 320,000); P30559; activation, % at 3 µM; CHO-OTR cells, Fluo-8 calcium fluorescence, potentiator mode; 0% = oxytocin EC15, 100% = EC100;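 active = activation above that plate's cutoff, the mean activation of tested compounds plus 3 SD, cut at about 6.6% in these data, passing the limit was not always enough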;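 also: 100% uses oxytocin at 75 nM as the full agonist control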
# Target sequence (P30559 whole entry, looked up): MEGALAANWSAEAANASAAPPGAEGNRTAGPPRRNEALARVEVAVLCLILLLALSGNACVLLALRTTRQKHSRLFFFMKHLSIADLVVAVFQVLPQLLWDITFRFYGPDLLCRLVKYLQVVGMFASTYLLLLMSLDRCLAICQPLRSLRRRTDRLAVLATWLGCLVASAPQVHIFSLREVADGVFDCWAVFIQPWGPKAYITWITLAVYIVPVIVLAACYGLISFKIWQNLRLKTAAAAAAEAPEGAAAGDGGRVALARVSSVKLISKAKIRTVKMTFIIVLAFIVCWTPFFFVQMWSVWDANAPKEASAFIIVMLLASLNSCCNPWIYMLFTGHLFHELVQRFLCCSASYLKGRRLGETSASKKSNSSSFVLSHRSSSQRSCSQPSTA
#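 Material: human OTR in CHO cells. Compound: 3.0 µM, one dose. Timing: compound 6 min at room temperature before oxytocin, 100 s read. Evaluation: % activation of max/min ratio relative to oxytocin controls. Replication: single well per compound, singlicate. Signal: Fluo-8 calcium dye fluorescence.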
# zfTRPN1 agonist: agonists of zebrafish TRPN1 channel. actives 0.18% (n = 220,000). HEK293 zebrafish TRPN1-YFP, Fluo-8 calcium fluorescence; 100% = response to 87 µM carbachol. activation, % at 3 µM;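 active = activation above its plate's cutoff, the mean activation of test wells on that plate plus 3 SD, cut at about 19% in these data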;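 also: 0% = DMSO alone and 100% = 87 µM carbachol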
#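 Material – zebrafish TRPN1-YFP in HEK293 cells · Doses – 3 µM single point · Schedule – dye 1 h 37 °C plus 30 min RT · Signal – Fluo-8 calcium fluorescence, excitation 470-495 nm, emission 515-575 nm · Read-out – % activation versus carbachol response · Control set – carbachol high, DMSO low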
# OXTR agonist: agonists of human oxytocin receptor; P30559; CHO-OTR cells, Fluo-8 calcium fluorescence; normalized: DMSO 0%, oxytocin 100%; activation, % at 3 µM; actives 0.32% (n = 320,000);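 active = activation above the mean of all tested compounds plus 3 SD, cutoff set per screening run, cut at about 20% in these data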;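 also: peak over basal fluorescence ratio from a 100 s FLIPR kinetic read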
# TRPML3 agonist: agonists of human TRPML3 channel; HEK293 TRPML3-YFP, Fluo-8 calcium fluorescence; 100% = the carbachol control signal; activation, % at 3 µM; actives 0.29% (n = 220,000); AID 1448;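 active = activation above its plate's cutoff, the mean activation of the plate's test wells plus 3 SD, cut at about 12% in these data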;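 also: 0% = DMSO only wells and 100% = carbachol wells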
#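 Material: TRPML3-YFP stable HEK293 cells | Dosing: One concentration, 3 µM nominal, 0.3% DMSO | Timing: 125 s total fluorescence read per well | Technique: Fluo-8 calcium dye fluorescence, ex 470-495, em 515-575 nm | Measure: Percent activation from peak-to-basal fluorescence ratio, scaled between DMSO and carbachol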
# V1R ag counter: activates human V1a receptor in oxytocin agonist counter-screen; actives 0.25% (n = 320,000); P37288; AID 2797; CHO-V1R cells, Fluo-8 calcium fluorescence, agonist mode; 0% DMSO, 100% 3 nM vasopressin; activation, % at 3 µM;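 active = activation above the mean activation of all tested compounds plus 3 SD, per screening run, cut at about 20% in these data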;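 also: signal is peak over basal fluorescence ratio across a 100 second FLIPR read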
# TRPN1 ag 2: zebrafish TRPN1 agonism as TRPML3 agonist counter-screen; shares compounds with TRPML3 agonist; HEK293 zebrafish TRPN1-YFP, Fluo-8 calcium fluorescence; scaled: carbachol wells 100%, DMSO wells 0%; activation, % at 3 µM; actives 10% (n = 310);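 active = mean activation over replicates above a set limit taken from the earlier TRPN1 channel primary screen, cut at about 19% in these data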;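 also: 100% = carbachol and 0% = 0.3% DMSO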
# TRPML3 confirm: confirmation of human TRPML3 channel agonists; shares compounds with TRPML3 agonist; HEK293 TRPML3-YFP, Fluo-8 calcium fluorescence; 100% set by carbachol, 0% by DMSO; activation, % at 3 µM; actives 80% (n = 310);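 active = activation above a set limit derived from the earlier primary screen, cut at about 12% in these data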
# Starred values were filed as active, the others as inactive; / = no result shown. This is a sample that favours compounds with a hit; in the whole collection about 0.58% have one here.
SMILES,OXTR potentiate,zfTRPN1 agonist,OXTR agonist,TRPML3 agonist,V1R ag counter,TRPN1 ag 2,TRPML3 confirm
Cc1onc(-c2ccccc2)c1C(=O)N(Cc1ccco1)Cc1cccs1,/,-2,/,29*,/,-3,19*
N#C/C(=C\c1cn(CCOc2ccccc2)c2ccccc12)C(=O)NCC1CCCO1 (stereo unspecified),-8,0,2,25*,3,1,11
CCOC(=O)Cn1c(=NC(=O)CSC(C)=O)sc2cc(OC)ccc21,-10,-2,-1,0,0,/,/
O=C(CSc1nnc(C2CC2)n1C1CC1)c1ccc(Br)s1,-1,/,0,/,0,/,/
O=C1C=C(NNC(=O)c2ccncc2)CC(c2ccccc2)C1 (stereo unspecified),-14,18,7,19*,12,1,0
Cc1ccc(CNS(=O)(=O)c2ccc(CN3C(=O)c4cccnc4C3=O)s2)o1,-8,/,1,/,1,/,/
CCOc1ccc(CCNC(=O)c2cc(C)nn2-c2ccccc2)cc1,-7,0,-1,0,-1,/,/
CC1=CC(C)(C)N(C(=O)CSc2nnc(-c3ccc(C)cc3)o2)c2ccc(C)cc21,-20,0,-1,62*,0,-2,49*
O=C(Nc1nc(-c2ccc3ccccc3c2)cs1)C1CCN(S(=O)(=O)c2cccs2)CC1,-5,0,-1,19*,0,3,52*
CCNc1ccccc(-c2ccc3ccccc3n2)c1=O,3,1,0,1,2,/,/
O=S(=O)(Cc1cc(Cl)nc(-c2ccccc2)n1)c1ccccc1,0,-1,-2,19*,-2,-1,35*
CCOc1c(OC(C)=O)ccc(/C=C/c2ccc3cccc(OC(C)=O)c3n2)c1[N+](=O)[O-],-9,0,0,0,0,/,/
Cc1ccc(S(=O)(=O)n2nccc2-c2c(-c3ccccc3)noc2C)cc1,-13,1,-2,120*,2,-1,94*
O=C(CN1CCN(S(=O)(=O)c2ccccc2)CC1)NCCc1ccccc1,-11,/,-1,/,0,/,/
O=C(Nc1ccncc1)Nc1ccc(F)c(Cl)c1,-15,7,7,12*,5,10,9
COc1ccc(Nc2nc(N)nc(CSc3nncn3C)n2)cc1,-2,-1,0,1,0,/,/
O=S(=O)(C=C(c1ccccc1)c1ccccc1)c1ccccc1,-19,0,1,83*,1,-2,64*
CCCOc1cc(N(CC)CC)ccc1/C=C(/C#N)c1nc2ccc(C)cc2[nH]1,-14,18,33*,13*,27*,24*,13*
CC(=O)c1ccc(NC(=S)NC(C)c2ccc(Cl)cc2Cl)cc1 (stereo unspecified),-13,16,25*,14*,24*,17,9
COc1ccc(N(CC(=O)N2CCCCC2)S(=O)(=O)c2ccccc2)c(OC)c1,-9,1,0,71*,0,2,121*
O=S(=O)(Nc1ccccc1N1CCCCC1)c1ccc(F)cc1F,7,-3,-2,16*,-1,-3,11
COc1ccc(/C=C2\C(=O)NC(=S)N2C(=O)c2ccc(F)cc2)cc1,-9,14,20*,14*,22*,16,10
CCOC(=O)c1sc2nc(C)nc(N3CCN(S(=O)(=O)c4ccccc4)CC3)c2c1C,-5,/,1,/,1,/,/
O=C(C1Cc2ccccc2CN1S(=O)(=O)c1ccc(F)cc1)N1CCCCC1 (stereo unspecified),4,1,-2,64*,0,4,127*
Cc1cc(C)cc(N(CC(=O)N2CCOCC2)S(=O)(=O)c2ccccc2)c1,-15,1,0,35*,-1,0,46*
SMILES,OXTR potentiate,zfTRPN1 agonist,OXTR agonist,TRPML3 agonist,V1R ag counter,TRPN1 ag 2,TRPML3 confirm
CN(CCOc1ccc(Cl)cc1)c1ccc(S(=O)(=O)N2CCCCC2)cn1,-5,1,0,45*,0,0,47*
CCOC(=O)C1CCN(S(=O)(=O)c2ccc(C)cc2)CC1,-9,0,0,0,0,/,/
O=C(Cc1cccs1)N(Cc1ccco1)C1(C(=O)NC2CCCCC2)CCCCC1,-17,0,13,0,4,/,/
Cc1cc(C)c(S(N)(=O)=O)c(C)c1N(C)S(=O)(=O)c1ccc(Cl)cc1,3,/,1,/,3,/,/
Cc1ccc(S(=O)(=O)Nc2ccccc2-c2ccccc2)cc1,-14,-1,1,91*,0,-1,97*
CCOC(=O)C1CCN(C(=O)C(C)N(c2ccc(Oc3ccccc3)cc2)S(C)(=O)=O)CC1 (stereo unspecified),/,9,/,22*,/,8,18*
CCOc1nc(C)cc(C)c1S(=O)(=O)c1cccc(C)c1,-2,-2,-2,0,-1,/,/
NC(=S)NNC(=O)C12CC3CC(CC(C3)C1)C2,-17,29*,34*,3,23*,/,/
CCCCCCCCCCOC(=O)Cn1c(COc2ccc(Cl)cc2)[n+](C)c2ccccc21,-11,/,17,/,18,/,/
C=CCN1C(=O)c2ccc(C(=O)N3CCN(S(=O)(=O)c4ccccc4Br)CC3)cc2C1=O,-2,/,0,/,0,/,/
O=C(NCc1ccc(Cl)cc1)C(=O)NCC1OCCCN1S(=O)(=O)c1cccs1 (stereo unspecified),-5,/,1,/,2,/,/
N=C1SCC(=O)N1c1ncc(Cc2cccc(Cl)c2)s1,/,4,/,45*,/,5,26*
CC12CCC(C(=O)N(CSC(=S)N/N=C\c3ccccc3O)C1=O)C2(C)C (stereo unspecified),-10,0,-1,67*,0,2,2
COC(=O)CN(c1cc(Cl)ccc1OC)S(=O)(=O)c1ccc(C)cc1,-3,-2,-1,70*,-1,-1,61*
O=C(NNC(=S)NCc1ccccc1)c1cccc([N+](=O)[O-])c1,2,2,1,0,0,/,/
Nc1ncnc2c1ncn2[C@@H]1O[C@H](COP(=O)(O)OP(=O)(O)OP(=O)(O)O)[C@@H](O)[C@H]1O,-24,/,69*,/,78*,/,/
COc1ccc(S(=O)(=O)Nc2ccc(C)cc2)cc1N(C)S(=O)(=O)c1ccc(Cl)cc1,-4,1,-1,61*,0,-1,32*
CN(CC(=O)NCc1ccc2c(c1)OCO2)S(=O)(=O)c1ccc(F)cc1,2,/,1,/,3,/,/
COc1ccc(N2C(=O)C(F)(F)C2c2ccccc2F)cc1 (stereo unspecified),/,-3,/,21*,/,-2,34*
